M1 PAM: positive allosteric modulators of human M1 muscarinic receptor; P11229; CHO-K1 hM1, Fluo-8 calcium fluorescence, ACh EC20; 0% = ACh EC20, 100% = maximal ACh; activation, % at 3 µM; 360,000 tested, 0.088% active; AID 588819; in the data active = activation above about 19%, passing the limit was not always enough
Target sequence (P11229 whole entry, looked up): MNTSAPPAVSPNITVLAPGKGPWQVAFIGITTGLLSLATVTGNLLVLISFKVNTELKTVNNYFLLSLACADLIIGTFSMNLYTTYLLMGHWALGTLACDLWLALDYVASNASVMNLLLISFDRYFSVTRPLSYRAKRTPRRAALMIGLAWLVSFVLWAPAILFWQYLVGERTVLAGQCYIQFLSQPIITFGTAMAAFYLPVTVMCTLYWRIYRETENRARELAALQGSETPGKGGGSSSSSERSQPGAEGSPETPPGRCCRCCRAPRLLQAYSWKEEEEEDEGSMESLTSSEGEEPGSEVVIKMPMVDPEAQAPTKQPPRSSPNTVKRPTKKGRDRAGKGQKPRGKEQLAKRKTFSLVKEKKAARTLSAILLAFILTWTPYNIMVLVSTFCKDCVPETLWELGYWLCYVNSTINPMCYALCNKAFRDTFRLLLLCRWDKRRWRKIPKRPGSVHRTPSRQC
CHRM5 antagonist: CHRM5 antagonism in calcium assay; 360,000 tested, 0.59% active; CHO-hM5 cells, Fluo-8 calcium fluorescence, ACh EC80; inhibition, % at 3 µM; AID 624040;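 active = inhibition above a per-plate cutoff, the mean of that plate's test compounds plus 3 SD, cut at about 27% in these data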;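 note: 0% = acetylcholine EC80 with DMSO and 100% = DMSO without agonist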
CHRM1 agonist: human M1 muscarinic receptor agonism; P11229; CHO-K1 hM1, Fluo-8 calcium fluorescence, agonist mode; 0% DMSO, 100% acetylcholine EC100; activation, % at 3 µM; 360,000 tested, 0.33% active; AID 588814;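 active = activation above the run's mean compound activation plus 3 SD, cut at about 16% in these data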;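 note: peak over basal fluorescence ratio within a 140 s kinetic read after compound addition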
CHRM5 PAM: positive allosteric modulators of human muscarinic M5 receptor; P08912; CHO-K1 hM5, Fluo-8 calcium, ACh EC20 PAM; 0% = ACh EC20, 100% = ACh EC100; activation, % at 3 µM; 360,000 tested, 0.3% active;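 active = activation above the run cutoff, the mean activation of all test compounds plus 3 SD, cut at about 18% in these data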
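system = human M5 receptor in CHO-K1 cells | compound = one concentration, 3 µM final (nominal) | schedule = Post-acetylcholine fluorescence recording 140 s | signal = Fluo-8 calcium dye fluorescence, kinetic read | benchmarks = low control EC20 acetylcholine (0%), high control EC100 acetylcholine (100%) | repeats = singlicate, one well per test compound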
M5 ag: agonists of human muscarinic M5 receptor (CHRM5); activation, % at 3 µM; CHO-K1 hM5 cells, Fluo-8 calcium fluorescence; 0% DMSO wells, 100% maximal acetylcholine response; 360,000 tested, 0.19% active; AID 624037;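 active = activation above the run's mean over test compounds plus 3 SD, cut at about 23% in these data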;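 note: signal is peak over basal fluorescence ratio across the kinetic read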
M1 antag: human CHRM1 antagonism; AID 588852; P11229; 360,000 tested, 1.3% active; inhibition, % at 3 µM; CHO-K1 hM1, Fluo-8 calcium fluorescence, ACh EC80 antagonist;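 active = percent inhibition above its own plate's cutoff, namely the mean of that plate's compound wells plus 3 SD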;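 note: peak over basal fluorescence ratio during 140 s after agonist addition; 0% = ACh EC80 plus DMSO and 100% = DMSO alone without agonist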
An asterisk follows results filed as active. In the library only some 2.1% were active in any assay of this set; here they are far more common.

How did Cc1ccc(C)c(C(=O)OCC(=O)Nc2ccc(N3CCOCC3)cc2)c1 do in these assays?
M1 PAM: 25*; CHRM5 antagonist: -3; CHRM1 agonist: 3; CHRM5 PAM: 11; M5 ag: 2; M1 antag: -24

How did Cc1cccc2c(C(=O)Nn3cnnc3)cc(-c3ccccc3Cl)nc12 do in these assays?
M1 PAM: 13; CHRM5 antagonist: 3; CHRM1 agonist: -1; CHRM5 PAM: 5; M5 ag: -3; M1 antag: -10

What do the screens show for `Cn1cc(CNCc2ccc(OC(F)(F)F)cc2)c(-c2ccc3c(c2)OCCO3)n1`?
M1 PAM: -10; CHRM5 antagonist: 24; CHRM1 agonist: 5; CHRM5 PAM: -21; M5 ag: 14; M1 antag: 33*

How did N#CCSc1nc2ccccc2c(=O)n1CC1CCCC1 do in these assays?
M1 PAM: 4; CHRM5 antagonist: 7; CHRM1 agonist: -1; CHRM5 PAM: -1; M5 ag: -1; M1 antag: -4

Results for CCc1ccc(C(C)NC(=S)NCc2ccc(F)cc2)cc1 (configuration not stated) ?
M1 PAM: -12; CHRM5 antagonist: 10; CHRM1 agonist: 0; CHRM5 PAM: -11; M5 ag: 16; M1 antag: 40*

What do the screens show for `COc1cccc(NC(=O)COC(=O)c2c(-c3ccccc3)noc2C)c1`?
M1 PAM: 1; CHRM5 antagonist: -2; CHRM1 agonist: -4; CHRM5 PAM: -3; M5 ag: -3; M1 antag: -2

What do the screens show for `Fc1ccc(COc2ccccc2CNc2nn[nH]n2)cc1`?
M1 PAM: 7; CHRM5 antagonist: 7; CHRM1 agonist: -4; CHRM5 PAM: -8; M5 ag: -2; M1 antag: -6

How did CN(Cc1ccccc1)C1=CC(=[N+]2CCCCC2)CC(C)(C)C1 do in these assays?
M1 PAM: -13; CHRM5 antagonist: 25; CHRM1 agonist: -1; CHRM5 PAM: -24; M5 ag: -19; M1 antag: 39*

How did CC1CCCN(C(=O)N2c3ccccc3Sc3ccccc32)C1 (configuration not stated) do in these assays?
M1 PAM: -10; CHRM5 antagonist: 1; CHRM1 agonist: -8; CHRM5 PAM: -9; M5 ag: -5; M1 antag: 3

How did CCOc1ccc2[nH]c(C(=O)N/N=C/c3cc(OC)c(OC)c(OC)c3)cc2c1 do in these assays?
M1 PAM: -7; CHRM5 antagonist: 17; CHRM1 agonist: -4; CHRM5 PAM: -6; M5 ag: 3; M1 antag: 8

How did O=C(CN1CCOCCOCCOCC1)Nc1ccccc1 do in these assays?
M1 PAM: 0; CHRM5 antagonist: 11; CHRM1 agonist: -5; CHRM5 PAM: -5; M5 ag: 2; M1 antag: 2

How did CC(=O)c1ccc(OCCCC(=O)NC2=NCCS2)cc1 do in these assays?
M1 PAM: -2; CHRM5 antagonist: 9; CHRM1 agonist: -4; CHRM5 PAM: -1; M5 ag: 2; M1 antag: 0

What do the screens show for `CCOC(=O)N1CCN(C(=O)c2ccccc2NC(=O)c2ccccc2Cl)CC1`?
M1 PAM: 7; CHRM5 antagonist: 14; CHRM1 agonist: -3; CHRM5 PAM: -7; M5 ag: -3; M1 antag: -9

What do the screens show for `CC1CCCC(C)N1C(=O)COC(=O)C1CCN(S(=O)(=O)c2ccc3c(c2)OCCO3)CC1` (configuration not stated)?
M1 PAM: -5; CHRM5 antagonist: -4; CHRM1 agonist: -5; CHRM5 PAM: -3; M5 ag: -2; M1 antag: 6

How did CC(C)CNCC(=O)N1c2ccccc2Sc2ccccc21 do in these assays?
M1 PAM: -22; CHRM5 antagonist: 74*; CHRM1 agonist: -6; CHRM5 PAM: -50; M5 ag: -14; M1 antag: 93*

How did CN1CCC(n2[nH]c(-c3ccccc3)c(Cc3ccccc3)c2=O)CC1 do in these assays?
M1 PAM: -30; CHRM5 antagonist: 98*; CHRM1 agonist: -8; CHRM5 PAM: -37; M5 ag: -13; M1 antag: 100*

What do the screens show for `C[C@@H](NC(=O)Cn1cnc2c(OCc3ccccc3)ncnc21)c1cccc2ccccc12`?
M1 PAM: 20; CHRM5 antagonist: -4; CHRM1 agonist: 33*; CHRM5 PAM: 3; M5 ag: 6; M1 antag: -13

Results for CC1CCN(CCOc2ccc(OCc3ccccc3)cc2)CC1 ?
M1 PAM: -25; CHRM5 antagonist: 5; CHRM1 agonist: -11; CHRM5 PAM: -14; M5 ag: -4; M1 antag: 61*

Results for CC[C@H](C)[C@H](NC(=O)OCc1ccccc1)C(=O)OCC(=O)N(C)CC(=O)Nc1ccccc1Cl ?
M1 PAM: -4; CHRM5 antagonist: 10; CHRM1 agonist: -2; CHRM5 PAM: -11; M5 ag: 0; M1 antag: 13

Results for CCN(CC)C(=O)/C(=C/c1ccc(F)cc1)NC(C)=O ?
M1 PAM: 10; CHRM5 antagonist: -5; CHRM1 agonist: -6; CHRM5 PAM: 5; M5 ag: 1; M1 antag: -12

Results for COC(=O)[C@H]1[C@@H](C)N(Cc2ccccc2)C(=O)N[C@H]1c1cccc(C(F)(F)F)c1 ?
M1 PAM: 9; CHRM5 antagonist: -4; CHRM1 agonist: 3; CHRM5 PAM: 19*; M5 ag: 5; M1 antag: -2

How did O=C(CC1SC(=Nc2ccccc2)N(CCO)C1=O)Nc1ccccc1 (configuration not stated) do in these assays?
M1 PAM: 6; CHRM5 antagonist: 5; CHRM1 agonist: -4; CHRM5 PAM: 0; M5 ag: 1; M1 antag: 10

What do the screens show for `CCOC(=O)N1CCN(C(=O)CSCC(=O)Nc2nc(-c3ccc(-c4ccccc4)cc3)cs2)CC1`?
M1 PAM: -19; CHRM5 antagonist: 44*; CHRM1 agonist: 4; CHRM5 PAM: -22; M5 ag: 8; M1 antag: 48*

What do the screens show for `Cc1nn(-c2ccccc2)cc1/C=N/O`?
M1 PAM: 1; CHRM5 antagonist: -3; CHRM1 agonist: -2; CHRM5 PAM: 7; M5 ag: 1; M1 antag: 13

How did Cc1csc(=O)n1CC(=O)OCc1nnc(-c2ccc([N+](=O)[O-])cc2)o1 do in these assays?
M1 PAM: 15; CHRM5 antagonist: 9; CHRM1 agonist: -2; CHRM5 PAM: 3; M5 ag: 3; M1 antag: -18
